How the values were obtained:
[1] = molecular target: T1, cAMP and cAMP-inhibited cGMP 3',5'-cyclic phosphodiesterase 10A (Homo sapiens, UniProt Q9Y233); test: Inhibition of PDE10A (unknown origin) at 10 uM
How it was run: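 Potency against PDE10A is given as the concentration giving 50% inhibition (IC50, nM). Where no IC50 was obtained, the value is percent inhibition at 10 μM.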

[2] = Intrinsic clearance in rat liver microsomes; type: ADME; settings: read-out: CLH (converted)
[3] = molecular target: T1, cAMP and cAMP-inhibited cGMP 3',5'-cyclic phosphodiesterase 10A; test: Inhibition of PDE10A (unknown origin)
[4] = molecular target: T1, cAMP and cAMP-inhibited cGMP 3',5'-cyclic phosphodiesterase 10A; test: Inhibition of PDE10A (unknown origin) at 2 uM

T1 sequence (Q9Y233 whole entry): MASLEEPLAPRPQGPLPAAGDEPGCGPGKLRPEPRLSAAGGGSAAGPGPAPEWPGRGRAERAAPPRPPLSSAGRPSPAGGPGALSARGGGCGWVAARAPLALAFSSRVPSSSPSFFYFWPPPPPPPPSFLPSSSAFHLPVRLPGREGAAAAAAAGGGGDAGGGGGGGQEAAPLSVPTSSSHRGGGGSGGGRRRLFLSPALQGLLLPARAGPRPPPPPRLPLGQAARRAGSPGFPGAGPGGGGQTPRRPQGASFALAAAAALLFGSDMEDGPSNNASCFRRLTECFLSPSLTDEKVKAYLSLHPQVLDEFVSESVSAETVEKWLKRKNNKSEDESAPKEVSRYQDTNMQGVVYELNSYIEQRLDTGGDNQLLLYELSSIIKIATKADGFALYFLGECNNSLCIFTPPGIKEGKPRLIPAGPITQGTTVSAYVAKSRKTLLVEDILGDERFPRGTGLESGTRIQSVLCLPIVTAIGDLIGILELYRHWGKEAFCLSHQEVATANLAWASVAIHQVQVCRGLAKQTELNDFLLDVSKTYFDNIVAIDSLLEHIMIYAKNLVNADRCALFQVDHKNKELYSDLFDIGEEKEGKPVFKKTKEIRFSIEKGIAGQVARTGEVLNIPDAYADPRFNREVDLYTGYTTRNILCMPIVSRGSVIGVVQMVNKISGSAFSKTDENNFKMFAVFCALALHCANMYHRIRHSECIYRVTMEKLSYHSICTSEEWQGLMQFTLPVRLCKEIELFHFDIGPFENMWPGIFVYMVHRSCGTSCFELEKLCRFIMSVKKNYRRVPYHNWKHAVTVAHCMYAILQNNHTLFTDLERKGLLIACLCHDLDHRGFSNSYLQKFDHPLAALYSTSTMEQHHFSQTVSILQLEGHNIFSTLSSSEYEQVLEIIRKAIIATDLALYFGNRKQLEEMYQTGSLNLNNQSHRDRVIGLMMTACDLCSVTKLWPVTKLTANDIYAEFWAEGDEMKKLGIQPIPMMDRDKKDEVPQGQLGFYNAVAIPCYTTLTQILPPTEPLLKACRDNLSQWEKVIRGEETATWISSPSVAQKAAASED

SMILES | inhibition [1] [%] | CLint scaled [2] [mL/min/kg] | IC50 [3] [nM] | inhibition [4] [%]
CN(C(=O)c1ccc2ncsc2c1)c1ccc(OCc2ccc3ccccc3c2)cc1 | 5 | 48.3 |  | 
Cn1cc(-c2ccncc2)c(-c2ccc(OCc3ccc4ccccc4c3)cc2)n1 | 25 | 83.3 |  | 
CN(C(=O)c1ccncc1)c1ccc(OCc2ccc3ccccc3n2)cc1 |  | 15 |  | 
Cn1cc(-c2ccncc2)c(-c2ccc(OCc3ccc4ccccc4n3)cc2)n1 [MARDEPODECT] |  | 31.7 |  | 
CN(C(=O)c1cc(-c2ccccn2)n[nH]1)c1ccc(OCc2ccc3ccccc3n2)cc1 |  | 35 |  | 
CN(C(=O)c1cc(-c2ccccc2)n[nH]1)c1ccc(OCc2ccc3ccccc3n2)cc1 |  | 21.7 |  | 
CN(C(=O)c1ccc2ncsc2c1)c1ccc(OCc2ccc3ccccc3n2)cc1 |  | 31.7 |  | 
CN(C(=O)c1cc(-c2ccccn2)[nH]n1)c1ccc(OCc2ccc3ccccc3c2)cc1 | 4 | 30 |  | 
CN(C(=O)c1ccncc1)c1ccc(OCc2ccc3ccccc3c2)cc1 |  | 75 |  | 2
CN(C(=O)c1cc(-c2ccccc2)n[nH]1)c1ccc(OCc2ccc3ccccc3c2)cc1 | 3 | 6.83 |  | 

More lines, now with the values ahead:

inhibition [1] [%] | CLint scaled [2] [mL/min/kg] | IC50 [3] [nM] | inhibition [4] [%] | SMILES
 | > 283 | 330 |  | CN(C(=O)c1csc(-c2cccnc2)n1)c1ccc(OCB2C=Cc3ccccc3N2)cc1
11 | 115 |  |  | CN(C(=O)c1ccncc1)c1ccc(OCB2C=Cc3ccccc3N2)cc1
 | 25 | 64 |  | CN(C(=O)c1cc(-c2ccccn2)[nH]n1)c1ccc(OCB2C=Cc3ccccc3N2)cc1
 | > 283 | 170 |  | CN(C(=O)c1csc(-c2cccnc2)n1)c1ccc(OCc2ccc3ccccc3n2)cc1
48 | 41.7 |  |  | Cn1cc(-c2ccncc2)c(-c2ccc(OCB3C=Cc4ccccc4N3)cc2)n1
2 | > 283 |  |  | CN(C(=O)c1csc(-c2cccnc2)n1)c1ccc(OCc2ccc3ccccc3c2)cc1
45 | 73.3 |  |  | CN(C(=O)c1ccc2ncsc2c1)c1ccc(OCB2C=Cc3ccccc3N2)cc1
 | 5.67 | 1800 |  | CN(C(=O)c1cc(-c2ccccc2)n[nH]1)c1ccc(OCB2C=Cc3ccccc3N2)cc1
